From ChEMBL document CHEMBL3997805, “Synthesis of C5-tethered indolyl-3-glyoxylamide derivatives as tubulin polymerization inhibitors” (Eur J Med Chem, 2017)

What was measured:
DU-145 [1] = test: Induction of superoxide generation in human DU145 cells after 48 hrs by MitoSOX red dye based fluorescence microscopic method; type: functional, cell-based
How it was run: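 DU145 cells seeded at 5×10^5 cells/mL in 24-well plates and left to adhere overnight. Treated 48 h with compound at 100, 200 and 400 nM. Loaded with MitoSOX Red (5 µM) in HBSS for 15 min at 37 °C, washed three times with PBS. Imaged by fluorescence microscopy.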

DU-145 [2] = test: Antimigratory activity against human DU145 cells assessed as inhibition of wound healing at 100 nM after 24 hrs by phase contrast microscopic method relative to control; type: functional; conditions: DU-145, 24 h
How it was run: (§1)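 DU145 cells, 5 x 10^5 per well, grown 24 h in petri dishes to confluence. Monolayer scratched with a 200 µL pipette tip and washed twice with PBS. Medium with compound at 100, 200 or 400 nM was then added. Phase-contrast images taken at 0, 12 and 24 h; cells that migrated into the wound were counted manually.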

DU-145 [3] = test: Antimigratory activity against human DU145 cells assessed as inhibition of wound healing at 400 nM after 24 hrs by phase contrast microscopic method relative to control; type: functional; conditions: DU-145, 24 h; how it was run: as §1
DU-145 [4] = test: Cell cycle arrest in human DU145 cells assessed as accumulation at subG1 phase at 400 nM after 24 hrs by propidium iodide staining based flow cytometry (reference value: 1.91%); type: functional
DU-145 [5] = test: Induction of apoptosis in human DU145 cells after 24 hrs by Annexin V-FITC/propidium iodide staining based flow cytometry; type: functional, cell-based
DU-145 [6] = test: Induction of mitochondrial membrane potential loss in human DU145 cells assessed as cell population with intact membrane potential at 200 nM after 24 hrs by JC-1 staining based flow cytometry (reference value: 80.92%); type: functional
DU-145 [7] = test: Cell cycle arrest in human DU145 cells assessed as accumulation at G0/G1 phase at 200 nM after 24 hrs by propidium iodide staining based flow cytometry (reference value: 66.07%); type: functional
DU-145 [8] = test: Induction of apoptosis in human DU145 cells assessed as late apoptotic cells at 200 nM after 24 hrs by Annexin V-FITC/propidium iodide staining based flow cytometry (reference value: 2.55%); type: functional
DU-145 [9] = test: Antimigratory activity against human DU145 cells assessed as inhibition of wound healing at 200 nM after 24 hrs by phase contrast microscopic method relative to control; type: functional; conditions: DU-145, 24 h; how it was run: as §1
DU-145 [10] = test: Induction of mitochondrial membrane potential loss in human DU145 cells assessed as cell population with intact membrane potential at 400 nM after 24 hrs by JC-1 staining based flow cytometry (reference value: 80.92%); type: functional
DU-145 [11] = test: Cell cycle arrest in human DU145 cells assessed as accumulation at subG1 phase at 200 nM after 24 hrs by propidium iodide staining based flow cytometry (reference value: 1.91%); type: functional
DU-145 [12] = test: Induction of apoptosis in human DU145 cells assessed as necrotic cells at 200 nM after 24 hrs by Annexin V-FITC/propidium iodide staining based flow cytometry (reference value: 0.75%); type: functional
DU-145 [13] = test: Induction of morphological changes in human DU145 cells assessed as apoptotic body formation after 48 hrs by acridine orange/ethidium bromide staining based fluorescence microscopic method; type: functional, cell-based
How it was run: (§2)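 DU145 cells plated at 1×10^6 cell/ml and treated with varying concentrations of compound 48 h at 37 °C, 5% CO2. Acridine orange and ethidium bromide (10 µg/mL each) added. Within 10 min cells viewed by fluorescence microscopy (ex 488 nm, em 550 nm) at 200x and scored for apoptotic morphology.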

DU-145 [14] = test: Induction of morphological changes in human DU145 cells assessed as cell shrinkage after 48 hrs by acridine orange/ethidium bromide staining based fluorescence microscopic method; type: functional; how it was run: as §2
DU-145 [15] = test: Cell cycle arrest in human DU145 cells assessed as accumulation at G2/M phase at 200 nM after 24 hrs by propidium iodide staining based flow cytometry (reference value: 24.71%); type: functional

`Cn1cc(C(=O)C(=O)N2CCCCC2)c2cc(Nc3nccc(-c4ccc(Cl)cc4)n3)ccc21` was tested, and the Activity (DU-145 [1]) was “Dose-dependent effect”, the inhibition at 0.1 µM (DU-145 [2]) was 61.6% and the inhibition at 0.4 µM (DU-145 [3]) was 47.2%. The Activity (DU-145 [4]) was 16.34%, the Activity (DU-145 [5]) was “Dose-dependent effect” and the Activity (DU-145 [6]) was 66.91%. The Activity (DU-145 [7]) was 57.38%, the Activity (DU-145 [8]) was 6.9% and the inhibition at 0.2 µM (DU-145 [9]) was 52.1%. It also gave an Activity (DU-145 [10]) of 63.89%, an Activity (DU-145 [11]) of 5.72% and an Activity (DU-145 [12]) of 2.14%. The Activity (DU-145 [13]) was “Dose-dependent effect”, the Activity (DU-145 [14]) was “Dose-dependent effect” and the Activity (DU-145 [15]) was 28.65%.
